The data set can be described thus: Toxicity liver stage against HepG2, at 10uM. Conditions: human, HepG2-A16-CD81EGFP cells; read-out: INHIBITION
Details: test concentration 10 uM, cell line HepG2-A16-CD81EGFP. In kind it is cell-based. The essentials: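 Uninfected HepG2-A16-CD81EGFP cells, 3 × 10^3 per well, 1536-well, plated on prespotted compound at 10 μM final, parasite-free screening media added to match infected plates; puromycin 10 μM positive, DMSO 0.5% negative; run in parallel with 48 h PbLuc assay at 37 °C, 5% CO2; viability by CellTiter-Glo luminescence, normalized to controls.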

Structures are written as SMILES.

In the case of `Cc1nc(N2CCN(C(=O)c3ccccc3)CC2)c2cnn(C)c2n1`, the cytotoxicity at 10 µM was -11.5%.

`CC(=O)N1CCC(c2nccnc2Oc2ccccc2)CC1`: the cytotoxicity at 10 µM amounted to 3.7%.

Regarding `CC(NC(=O)C1CCN(C(C)C)CC1)c1nncn1C1CCCC1` (configuration not stated), the cytotoxicity at 10 µM is -6.93%.

On to `CC(C)c1nccc(CN2CCCC(O)(CN3CCCC3)C2)n1` (configuration not stated), for which the cytotoxicity at 10 µM was -0.413%.

`Cc1nn(CCO)c(C)c1-c1cc(C(C)(C)C)nc(N)c1C#N`: the cytotoxicity at 10 µM amounted to 4.93%.

On to `CS(=O)(=O)N1CCCCC1CCc1ccc(O)cc1` (configuration not stated), for which the cytotoxicity at 10 µM was -0.311%.

With `CCc1nnc2n1CCN(c1nc(C)cc(N(C)C)n1)C2`, the cytotoxicity at 10 µM is -5.89%.

Consider `CCNC(=O)c1cnc(Cc2ccc(F)cc2)s1`, for which the cytotoxicity at 10 µM was found to be 4.44%.

For the compound `COCC(C)NC(=O)c1cc(C)n(-c2cccc(OC)c2)c1C` (configuration not stated), the cytotoxicity at 10 µM was -13.9%.

Consider `Cc1csc(CN2CCn3c(COc4cccnc4)cnc3C2C)n1` (configuration not stated), for which the cytotoxicity at 10 µM is -98.4%.

For the compound `c1csc(-c2noc(CNCCn3cccn3)n2)c1`, the cytotoxicity at 10 µM was -8.21%.

For `COC(=O)[C@H]1CN(C(=O)NC(C)C)CCN1C(=O)C1CCCCC1`, the cytotoxicity at 10 µM came to 1.35%.

For the compound `CCC(C(=O)NCC1CCN(c2cnn(C)c(=O)c2)CC1)n1cccn1` (configuration not stated), the cytotoxicity at 10 µM amounted to 6.01%.

For the compound `CC(=O)c1cc(CC(=O)N2CCN(S(=O)(=O)c3ccccc3)CC2)cs1`, the cytotoxicity at 10 µM is -0.943%.

For `Cc1noc(C)c1CN1CCO[C@H]2CN(Cc3cccc(F)c3)C[C@H]21`, the cytotoxicity at 10 µM is -99.8%.

As for `Cc1noc(C)c1CSc1nc(=O)ccn1C(C)C`, the cytotoxicity at 10 µM stood at 5.95%.

For the compound `O=C(NC[C@]12COC[C@H]1CN(Cc1nccs1)C2)N1CCCC1`, the cytotoxicity at 10 µM was -7.27%.

Take `CC(C)c1nc2c(n1C)CCN(Cc1nc(-c3ccco3)no1)C2`: the cytotoxicity at 10 µM is -0.403%.

Take `COC(=O)N1CCC(Nc2cccc(F)c2C(C)=O)CC1`: the cytotoxicity at 10 µM was determined as 12.7%.

As to `COc1ccc(CC(=O)Nc2cccnc2N2CCCC2)cc1OC`, the cytotoxicity at 10 µM was -22.6%.

Consider `COc1cc(OC)c(CNC(=O)NCc2ccc(C#N)cc2)c(OC)c1`, for which the cytotoxicity at 10 µM was determined as 8.01%.

For the compound `O=C(CCc1nc(-c2cccnc2)no1)NCC1CCN(C2CC2)C1` (configuration not stated), the cytotoxicity at 10 µM was determined as 0.113%.

With `NCC1CCC(C(NC(=O)c2ccccc2)c2ccccn2)CC1` (configuration not stated), the cytotoxicity at 10 µM stood at 0%.

As to `CCCn1nc2c(cc1=O)CN(CCN1CCCC1=O)CC2`, the cytotoxicity at 10 µM is -11.6%.

Regarding `Cc1ncsc1C(=O)NCCNc1cnccn1`, the cytotoxicity at 10 µM was determined as 0.00742%.

Regarding `CC(C)c1cnc(CN2CCCS2(=O)=O)o1`, the cytotoxicity at 10 µM was found to be 10.6%.

For `CN(Cc1ccsc1)C(=O)CN1CCCC1Cn1cccn1` (configuration not stated), the cytotoxicity at 10 µM is -3.78%.

For `CC(=O)N1CCN(C(=O)NCCCc2cn[nH]c2C)CC1`, the cytotoxicity at 10 µM stood at 12.1%.

As to `CC(=O)N1CCOC[C@H](OCC(=O)N(C)C)C1`, the cytotoxicity at 10 µM was -1.13%.

Regarding `O=C(c1ccc(Cn2cccc2)cc1)N1CCN(CCO)CC1`, the cytotoxicity at 10 µM is -3.69%.

As to `CC(NC(=O)N1CCSC(C)(C)C1)c1noc(-c2ccccc2)n1` (configuration not stated), the cytotoxicity at 10 µM was -22.3%.

`NC(=O)CN1CCC(NC(=O)c2ccn(-c3cccc(F)c3)n2)CC1`: the cytotoxicity at 10 µM amounted to 13.4%.

Consider `O=C(NC[C@]12COC[C@H]1CN(Cc1ccncc1)C2)c1ccco1`, for which the cytotoxicity at 10 µM came out at 8.75%.

Turning to `CC1CCN(Cc2cnc(S(=O)(=O)CC3CC3)n2CC2CCCO2)CC1` (configuration not stated), the cytotoxicity at 10 µM came out at 6.17%.

On to `COC[C@@]12CCC[C@@H]1CN(C(=O)CN(C)C)C2`, for which the cytotoxicity at 10 µM was determined as 4.84%.

Take `CCC(C)C(=O)N(Cc1ccccn1)C1CC1` (configuration not stated): the cytotoxicity at 10 µM is -44.5%.

`CCOCC1CN(Cc2cccs2)Cc2nn(C)cc21` (configuration not stated): the cytotoxicity at 10 µM is -75.2%.

As to `CN(C)C(=O)CN1CCn2cc(Cn3cccn3)nc2C1`, the cytotoxicity at 10 µM turned out to be 4.96%.

Turning to `Cc1[nH]c2ccc(C(=O)N3C[C@@H](O)[C@H](N4CCOCC4)C3)cc2c1C`, the cytotoxicity at 10 µM is -21.3%.

On to `NCC(c1cccnc1)N1CCOCC1` (configuration not stated), for which the cytotoxicity at 10 µM was 4.32%.

Turning to `CC1c2ccc(F)cc2CCN1C(=O)c1[nH]c(=O)[nH]c(=O)c1N` (configuration not stated), the cytotoxicity at 10 µM is -5.22%.

For `O=C(c1ccc(F)cc1)N1C[C@@H]2COC[C@]2(COc2cccnc2)C1`, the cytotoxicity at 10 µM is -100%.

`O=C(CCNc1ncccn1)NCCc1ccc(Cl)s1`: the cytotoxicity at 10 µM is -3.91%.

`CC1N(CC2CC2)C(=O)COC12CCN(C(=O)c1ccno1)CC2` (configuration not stated): the cytotoxicity at 10 µM was 0.104%.

For `CN(Cc1ccncc1)C(=O)c1ccc2c(c1O)OC(C)(C)C2`, the cytotoxicity at 10 µM was determined as 1.95%.

Regarding `CCNc1cc2c(nn1)CCN(C(=O)c1cc3ccccc3o1)C2`, the cytotoxicity at 10 µM came out at 3.88%.

On to `CC(C)Sc1ncccc1C(=O)NCc1ccc(O)cc1`, for which the cytotoxicity at 10 µM is -3.29%.

With `Cc1noc(C)c1CS(=O)(=O)CC(=O)N1CCc2sccc2C1`, the cytotoxicity at 10 µM was -17%.

Consider `CN(C)C(=O)CN1C[C@H]2CC[C@@H](C1)N(Cc1ccc(Cl)cc1Cl)C2`, for which the cytotoxicity at 10 µM was -10.2%.

With `Cc1cc(C(=O)NC2(C#N)CCSCC2)n(C)n1`, the cytotoxicity at 10 µM was 22.1%.

In the case of `Cn1ccc2cc(C(=O)NC3CCOC(C)(C)C3)ccc21` (configuration not stated), the cytotoxicity at 10 µM was determined as 1.67%.

For the compound `CC(C)CCn1[nH]c(CNc2ccc(F)cc2)nc1=O`, the cytotoxicity at 10 µM was 11.3%.

Take `Cc1ccc(-c2cc(CNc3ncnc4c3CCNCC4)no2)cc1`: the cytotoxicity at 10 µM was determined as 13%.

As for `COc1ccc(F)cc1-c1nc2c([nH]1)c(C1CC1)nn2C`, the cytotoxicity at 10 µM is -2.18%.

For `Cc1nn(C)c(C)c1C1CCCN1Cc1nc2ccccc2o1` (configuration not stated), the cytotoxicity at 10 µM is -20.6%.

Regarding `COCC(=O)NCCC(=O)N1CCN(S(=O)(=O)c2cccc(Br)c2)CC1`, the cytotoxicity at 10 µM was -40.4%.

For `CCC(=O)N1CCN(C(=O)c2ccc(COC)o2)[C@H]2CS(=O)(=O)C[C@H]21`, the cytotoxicity at 10 µM is -10.9%.

With `Cc1cc(N2CCC(O)(CN(C)C(=O)CCN)C2)c2cnccc2n1` (configuration not stated), the cytotoxicity at 10 µM was -2.06%.

With `COCc1ccccc1NC(=O)c1ccoc1`, the cytotoxicity at 10 µM is -2.17%.

Regarding `CNC(=O)c1ccc(-c2ccc(CNC(=O)COC)cc2)nc1C`, the cytotoxicity at 10 µM is -5.52%.

Consider `CC(CCSc1ccccc1)N1CCN(C(=O)c2cccs2)CC1` (configuration not stated), for which the cytotoxicity at 10 µM is 25.5%.

In the case of `CN1CCCC1CNC(=O)CCCOc1ccc(I)cc1` (configuration not stated), the cytotoxicity at 10 µM was -14%.

As for `N#Cc1ccc(SCCC(=O)Nc2ccc(CC(N)=O)cc2)cc1`, the cytotoxicity at 10 µM was -5.25%.

As for `CC(C)N(CC(N)=O)CC(=O)N(C1=CCCCC1)C1CC1`, the cytotoxicity at 10 µM was -0.429%.

On to `CCc1oc(C(=O)N[C@@H]2c3ccccc3C[C@@H]2O)cc1CN1CCCC1`, for which the cytotoxicity at 10 µM was -5.65%.

`CO[C@@H]1CCN(c2nnc(C)s2)C[C@@H]1Cc1cccc(C)c1`: the cytotoxicity at 10 µM came out at 11.8%.

As for `CN(Cc1ccccc1)CC1(O)CCCN(CC(C)(C)C)C1=O` (configuration not stated), the cytotoxicity at 10 µM was -12.4%.

`O=C(O)C(c1ccc(O)cc1)N1CCC(N2CCSCC2)CC1` (configuration not stated): the cytotoxicity at 10 µM worked out at 0.646%.

As to `CCN1CCN(c2ncc(-c3cc(C)no3)c(-c3ccco3)n2)CC1`, the cytotoxicity at 10 µM is -11%.

As for `Cc1ccc(C(=O)N2CCC(Oc3c(C)cccc3C)CC2)c(=O)[nH]1`, the cytotoxicity at 10 µM is -2.51%.

Consider `COCCNC(=O)NC1CCN(c2cnn(C)c2)C1` (configuration not stated), for which the cytotoxicity at 10 µM amounted to 6%.

For `CS(=O)(=O)N1C[C@H]2CC[C@@H](C1)N(Cc1cscn1)C2=O`, the cytotoxicity at 10 µM was -9.35%.

For the compound `COCCn1c2c(ccc1=O)CC(NC(=O)c1cscn1)CC2` (configuration not stated), the cytotoxicity at 10 µM is -97%.

In the case of `COc1cc(C(=O)N2CCC(c3n[nH]c(C)n3)CC2)cc(OC)c1C`, the cytotoxicity at 10 µM was -10.9%.

For `CO[C@H]1CNC[C@@H]1NC(=O)c1cc(C)nc2ccc(C)cc12`, the cytotoxicity at 10 µM is 1.25%.

`Cc1cc(NCCCC(F)(F)F)n2nc(C)cc2n1`: the cytotoxicity at 10 µM stood at 0.894%.

Consider `O=C(NCC(c1ccccc1)N1CCOCC1)Nc1cn[nH]c1` (configuration not stated), for which the cytotoxicity at 10 µM was -15.8%.

As to `Cc1ccc(NC(=O)CNC(C)CN2CCOCC2)c(F)c1` (configuration not stated), the cytotoxicity at 10 µM was -51.8%.

Take `CCc1noc(C)c1C(=O)N1CCCC(n2nc(C)nc2C)C1` (configuration not stated): the cytotoxicity at 10 µM was -7.01%.

Consider `COc1ccc(-c2cc(C3CCN(C(C)=O)CC3)ccn2)cc1`, for which the cytotoxicity at 10 µM is -5.05%.

In the case of `CC1CCCN(Cc2c(C3CC3)n(CC(=O)N(C)C)c3ncccc23)C1` (configuration not stated), the cytotoxicity at 10 µM was 4.04%.

`COC(=O)C(CNC(=O)Nc1nncs1)Cc1ccc(O)cc1` (configuration not stated): the cytotoxicity at 10 µM came out at 16.9%.

Regarding `COc1ccccc1C1=NOC(CC2(C(=O)NC(C)C)CCOCC2)C1` (configuration not stated), the cytotoxicity at 10 µM is -20.4%.

As to `CC(C)CC(=O)N1CC(=O)c2sc(Nc3ccc(F)cc3F)nc2C1`, the cytotoxicity at 10 µM is -2.89%.

As for `Cc1ccc(CSc2nc(N)cc(NCCC(N)=O)n2)cc1`, the cytotoxicity at 10 µM was 0.375%.

For `Cc1cc(N(C)C)nc(N2CCCC2c2ccccn2)n1` (configuration not stated), the cytotoxicity at 10 µM was determined as 3.16%.

As to `COCC(=O)N1CCOC2(CCCN(c3cnccn3)C2)C1` (configuration not stated), the cytotoxicity at 10 µM was 7.83%.

Turning to `CNc1cc(-c2ccncc2)ncn1`, the cytotoxicity at 10 µM was -13.9%.

Regarding `Cc1ccc(C2CSCCN2C(=O)c2cccnc2)cc1` (configuration not stated), the cytotoxicity at 10 µM is -4.11%.

For `NC(=O)CN(Cc1ccc(Br)cc1)C(=O)c1ccccn1`, the cytotoxicity at 10 µM came to 6.85%.

Take `Nc1c(Cl)cnn1C1CCN(Cc2ccccc2)C1` (configuration not stated): the cytotoxicity at 10 µM was 0.648%.

Regarding `CCc1cnc(N)nc1N[C@@H](C)c1ncccc1C`, the cytotoxicity at 10 µM is -3.94%.

In the case of `O=C(NCc1cccnc1)NCC(O)c1ccccc1C(F)(F)F` (configuration not stated), the cytotoxicity at 10 µM worked out at 1.5%.

Take `Cc1ccnn1-c1ccc(C(=O)N2CCCC(n3ccnc3)C2)cc1` (configuration not stated): the cytotoxicity at 10 µM is -18.2%.

Regarding `CC(NC(=O)CN1CCCC1=O)c1ccc(Cl)s1` (configuration not stated), the cytotoxicity at 10 µM is -6.45%.

As to `Cn1nccc1C(=O)N1C[C@@H]2CN(S(C)(=O)=O)CCO[C@@H]2C1`, the cytotoxicity at 10 µM is 9.61%.

As to `Cn1nnnc1SCCNC(=O)C1CCN(C(=O)C2CCCC2)CC1`, the cytotoxicity at 10 µM is -11.8%.

For the origin of these results see ChEMBL document CHEMBL4513216, “Probing the Open Global Health Chemical Diversity Library for Multistage-Active Starting Points for Next-Generation Antimalarials” (ACS Infect Dis, 2020).
